XiGFP reactiv – X-chromosome reactivation activator; XiGFP mouse fibroblasts, % GFP-positive cells imaging, 3 d; cells co-treated with 5-aza-dC sensitizer; scaled so ellipticine positive control = 100%; activation, % at 7.58 µM; hit rate 0.055% among 360,000;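 active means mean normalized replicate activation at least 10% and every replicate at or above 10%; inconclusive means only one of the two criteria met; inactive means mean below 10% and not all replicates reach 10%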
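Schedule: 3 d treatment, 15 min room-temperature fixation; system: 68-5-11 XiGFP fibroblast line; buffer or medium: DMEM plus 5-aza-dC sensitizer; control set: ellipticine 6 µM positive control; compound: one concentration, pinned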
AF4-AF9 inh – MLL-AF4/AF9 protein interaction inhibition; P42568; AlphaScreen, biotin-AF4 peptide binding to FLAG-AF9; inhibition, % at 10 µM; hit rate 0.47% among 350,000; AID 651704;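 active means every replicate reaching a set inhibition limit, whatever the replicate mean, cut at about 25% in these data; inconclusive means mean inhibition reaches that limit but some replicates miss it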
RAD54 inh – RAD54 (human) branch migration inhibition; AID 602329; inhibition, % at 10.4 µM; hit rate 0.14% among 360,000; RAD54 Holliday junction branch migration, FAM/BHQ fluorescence;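 active means mean normalized replicate activity at least 40 and at least half of replicates scoring 40 or more; inconclusive means only one of the two criteria met; inactive means mean below 40 and under half of replicates reaching 40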;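 further: inhibitors cause a drop in the FAM fluorescence signal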
S100A4 inh HTS – blocks human S100A4 binding to myosin IIA peptide | P26447 | S100A4/TAMRA-MyoIIA peptide fluorescence polarization | inhibition, % at 10.7 µM | hit rate 0.14% among 360,000 | AID 652163;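 active means mean inhibition of at least 70% across replicates, with every replicate also reaching that level; inconclusive means mean inhibition reaches 70% but some replicates fall short; inactive means mean inhibition below 70%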
Target sequence (P26447 whole entry, looked up): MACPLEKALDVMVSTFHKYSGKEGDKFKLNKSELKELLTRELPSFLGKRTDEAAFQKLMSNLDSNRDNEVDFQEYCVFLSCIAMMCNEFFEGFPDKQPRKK
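Material: S100A4 monomer protein / Buffer or medium: 50 mM HEPES pH 7.2, 10 mM CaCl2, 100 mM KCl / Times: 5 min incubation before reading / Benchmarks: neutral control DMSO, positive control TFP / Reagent: labelled myosin peptide probe, 5 nM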
CASP6 VEID inh – caspase-6 (human) enzyme inhibition. P55212. purified caspase-6, Z-VEID-R110 cleavage fluorescence. inhibition, % at 12.5 µM. hit rate 0.53% among 350,000;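 active means mean inhibition across replicates at least about 35%, with every replicate also reaching that limit, limit read from the data; inconclusive means only one of the two criteria met; inactive means neither criterion met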
RAD52 inh – inhibitors of human RAD52 DNA annealing | hit rate 0.46% among 360,000 | AID 651710 | recombinant RAD52 DNA annealing, FRET fluorescence | P43351 | inhibition, % at 18.7 µM;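 active means every replicate showing at least 50% inhibition; inconclusive means mean inhibition at least 50% but not in every replicate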
Target sequence (P43351 whole entry, looked up): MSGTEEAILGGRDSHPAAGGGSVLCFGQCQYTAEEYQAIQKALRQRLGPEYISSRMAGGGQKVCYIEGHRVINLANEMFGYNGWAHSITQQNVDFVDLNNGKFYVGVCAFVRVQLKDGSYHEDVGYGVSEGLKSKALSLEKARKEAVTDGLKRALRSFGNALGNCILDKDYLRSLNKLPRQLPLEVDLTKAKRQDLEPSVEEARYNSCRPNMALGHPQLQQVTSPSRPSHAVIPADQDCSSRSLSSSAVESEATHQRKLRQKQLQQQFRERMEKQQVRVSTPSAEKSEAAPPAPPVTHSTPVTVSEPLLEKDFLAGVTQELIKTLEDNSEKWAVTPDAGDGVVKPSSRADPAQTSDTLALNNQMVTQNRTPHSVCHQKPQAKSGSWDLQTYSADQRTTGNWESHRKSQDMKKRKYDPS
Large screens that a line does not name were inactive; ! = a repeat was not active. Most compounds without a hit are left out; they make up all but 1.3% or so of the library.

CS(=O)(=O)N1C[C@H](O)COC[C@H]2O[C@@H](CC(=O)NCc3ccc(-c4ccccc4)cc3)CC[C@@H]21	none
O=C(Nc1cccc(Oc2ccc(C(=O)O)c(C(=O)O)c2)c1)c1ccc(-c2ccccc2)cc1	CASP6 VEID inh 42
O=C(O)c1cccc(-n2cccc2C=C2C(=O)c3ccccc3C2=O)c1	none (no result: RAD54 inh, CASP6 VEID inh)
C[C@@H](NC(=O)C[C@H]1CC[C@@H](NS(=O)(=O)c2cccc(F)c2)[C@H](CO)O1)c1ccccc1	none
CCCC(=O)Nc1ccc2c(c1)OC[C@@H](C)N(Cc1ccccc1)C[C@@H](C)[C@@H](OC)CN(C)C2=O	none
C[C@H]1CN([C@@H](C)CO)C(=O)c2cc(NS(=O)(=O)c3ccccc3)ccc2O[C@H]1CN(C)C	none
O=[N+]([O-])c1ccc(Cl)c(-c2ccc(/C=N/n3cnnc3)o2)c1	none
Cc1noc(C)c1NC(=O)Nc1ccc2c(c1)CC(=O)N([C@@H](C)CO)C[C@@H](C)[C@H](CN(C)Cc1ccccc1)O2	none
CCCN1CCN(CCCNC(=O)C(CC)n2nc(C)c3sc4ccccc4c3c2=O)CC1 (stereo not given)	S100A4 inh HTS 113
COc1ccccc1NC(=O)N1CC(=O)N2[C@H](CO)[C@H](c3ccc(C#CCC(C)C)cc3)[C@@H]2C1	none (no result: AF4-AF9 inh, RAD54 inh, S100A4 inh HTS, CASP6 VEID inh, RAD52 inh)
C[C@@H]1CCCCO[C@@H](CN(C)CC2CCCCC2)[C@H](C)CN([C@@H](C)CO)C(=O)c2cc(N(C)C)ccc2O1	AF4-AF9 inh 36.8
O=C1CNC[C@@H]2[C@H](c3ccc(-c4ccccc4F)cc3)[C@@H](CO)N12	none (no result: RAD54 inh)
COc1ccccc1C#Cc1ccc([C@H]2[C@H]3CN(C(=O)C4CCCC4)CCCCN3[C@H]2CO)cc1	none (no result: XiGFP reactiv)
COc1ccc(-c2nc(C#N)c(N3CCC(C)CC3)o2)cc1	none
CCN(CC)CCOc1ccc2c(c1)C(=NO)c1cc(OCCN(CC)CC)ccc1-2	RAD54 inh 125.3 (no result: XiGFP reactiv, AF4-AF9 inh, S100A4 inh HTS, CASP6 VEID inh, RAD52 inh)
O=C(N/N=C\c1c(O)ccc2ccccc12)c1ccc(S(=O)(=O)N2CCCCC2)cc1	XiGFP reactiv 48.2 (no result: AF4-AF9 inh, RAD54 inh, S100A4 inh HTS, CASP6 VEID inh, RAD52 inh)
CCC(=O)N[C@H]1CC[C@H](CC(=O)NCc2ccccc2OC)O[C@@H]1CO	none
O=C(COC(=O)c1ccccc1OCc1ccccc1Cl)NC1CCS(=O)(=O)C1 (stereo not given)	CASP6 VEID inh 61
CC1OC2CC(=O)OC2C2=C1C(=O)c1c(O)cccc1C2=O (stereo not given)	CASP6 VEID inh 85 (no result: XiGFP reactiv)
COc1cc(OC)c(-c2c3cc(O)c(=O)cc-3oc3cc(O)c(O)cc23)cc1OC	CASP6 VEID inh 64.2 (no result: RAD54 inh)
COc1ccc(CNC(=S)Nc2ccc3nc(N4CCOCC4)cc(C)c3c2)cc1	none (no result: RAD54 inh)
O=C(Nc1ccc(C(F)(F)F)cc1)N1C[C@@H]2N[C@H](C1)C2c1ccc(-c2cccc(F)c2)cc1 (stereo not given in full)	RAD52 inh 62 (no result: RAD54 inh)
C[C@@H]1CN([C@H](C)CO)C(=O)c2cc(NC(=O)CCCCCC(=O)Nc3ccccc3N)ccc2O[C@H]1CN(C)C(=O)NC1CCCCC1	none (no result: RAD54 inh)
CC(=O)Nc1cc(-c2ccc(N3CCN(C)CC3)cc2)cn2c(-c3ccc(F)c(Cl)c3)cnc12	AF4-AF9 inh 27
C[C@H]1CN([C@@H](C)CO)C(=O)Cc2cc(N(C)C)ccc2O[C@H]1CN(C)Cc1ccc(Cl)c(Cl)c1	none (no result: AF4-AF9 inh, RAD54 inh, S100A4 inh HTS, CASP6 VEID inh, RAD52 inh)
CCS(=O)(=O)N1CC(=O)N2[C@@H](CO)[C@H](c3ccc(-c4ccccc4C)cc3)[C@@H]2C1	none (no result: AF4-AF9 inh, RAD54 inh, S100A4 inh HTS, CASP6 VEID inh, RAD52 inh)
COc1ccc(F)cc1C1=CC(=O)C[C@H](c2ccc3c(c2)OCO3)C1	CASP6 VEID inh 52
CCn1nc2cc(C(=O)NCCc3cccs3)ccc2c1OC	AF4-AF9 inh 26
C/C=C/c1ccc(C2[C@H]3CNC[C@@H]2N3Cc2cc(-c3ccccc3)on2)cc1 (stereo not given in full)	XiGFP reactiv inconclusive, RAD52 inh 52.0! (no result: RAD54 inh)
C[C@H](CO)N1C[C@H](C)[C@H](CN(C)CC2CC2)OCc2ccccc2-c2c(n(C)c3ccccc23)C1=O	S100A4 inh HTS 90
CCCCC/C=C\C/C=C\C/C=C\CCCCC(=O)O	CASP6 VEID inh 39.9
CCC(=O)N1[C@H](CO)[C@H](c2ccccc2)C12CN(C(=O)c1cnccn1)C2	none (no result: AF4-AF9 inh, RAD54 inh, S100A4 inh HTS, CASP6 VEID inh, RAD52 inh)
